Laboratory results as given in paper PMC4633020 (Journal of medicinal chemistry, 2015).
“Also recorded” adds a separate entry of the source.

Columns and labels:
[1] = system: other bacteria in the ESKAPE panel; assay: Antibacterial screening against the ESKAPE panel; type: cell-based; details: result in words
E. faecium NCTC 7171 = assay: MIC, broth microdilution; type: cell-based, Enterococcus faecium; details: for MIC: Enterococcus faecium, NCTC7171, E. faecium NCTC 7171; for antibacterial activity against E. faecium (in words): SAR discussion, E. faecium NCTC 7171
PBP2a of S. aureus = PBP2a of S. aureus (Staphylococcus aureus, UniProt P07944); assay: BOCILLIN FL binding assay for PBP2a; details: at concentrations of up to 100 μg/mL
PBP5fm of E. faecium = assay: BOCILLIN FL binding assay for PBP5fm; details: at up to 100 μg/mL
Outline: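 Recombinant PBP5 (aa 34-678, E. faecium D63r) carried an N-terminal His-tag, was expressed in E. coli BL21(DE3), and was purified by anion exchange then metal chelate column. Enzyme (40 μM final) was preincubated with test compound in 25 mM Hepes, 1 M NaCl, pH 7.0 at 37 °C. BOCILLIN FL (30 μM final) was then added, with incubations of 20 min. Labelling was read by 12% SDS-PAGE fluorescence scan and band quantitation against a no-inhibitor control.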

[2] = system: PBPs in the E. faecium membrane fractions; assay: PBP inhibition in E. faecium membrane fractions; type: binding; details: data less clear due to low PBP copy numbers
[3] = In vitro metabolic stability in human liver S9; type: in vitro ADME; details: calculated from in vitro half-life in human liver S9
[4] = Plasma-protein binding, equilibrium dialysis; type: in vitro ADME; details: human plasma
transcription = assay: In vitro transcription assay; type: biochemical; details: T7 transcription kit
E. faecium NCTC7171 = assay: Macromolecular synthesis assays; type: cell-based, Enterococcus faecium; details: 2 × MIC (8 μg/mL), 120 min
Hemolysis assay = details: red blood cells
[5] = system: transcription and translation (β-galactosidase expression); assay: Tandem in vitro transcription and translation assay; type: biochemical, Escherichia coli; details: E. coli S30 extract
[6] = marketed antibiotics; cited from earlier work

PBP2a of S. aureus, sequence (P07944 whole entry): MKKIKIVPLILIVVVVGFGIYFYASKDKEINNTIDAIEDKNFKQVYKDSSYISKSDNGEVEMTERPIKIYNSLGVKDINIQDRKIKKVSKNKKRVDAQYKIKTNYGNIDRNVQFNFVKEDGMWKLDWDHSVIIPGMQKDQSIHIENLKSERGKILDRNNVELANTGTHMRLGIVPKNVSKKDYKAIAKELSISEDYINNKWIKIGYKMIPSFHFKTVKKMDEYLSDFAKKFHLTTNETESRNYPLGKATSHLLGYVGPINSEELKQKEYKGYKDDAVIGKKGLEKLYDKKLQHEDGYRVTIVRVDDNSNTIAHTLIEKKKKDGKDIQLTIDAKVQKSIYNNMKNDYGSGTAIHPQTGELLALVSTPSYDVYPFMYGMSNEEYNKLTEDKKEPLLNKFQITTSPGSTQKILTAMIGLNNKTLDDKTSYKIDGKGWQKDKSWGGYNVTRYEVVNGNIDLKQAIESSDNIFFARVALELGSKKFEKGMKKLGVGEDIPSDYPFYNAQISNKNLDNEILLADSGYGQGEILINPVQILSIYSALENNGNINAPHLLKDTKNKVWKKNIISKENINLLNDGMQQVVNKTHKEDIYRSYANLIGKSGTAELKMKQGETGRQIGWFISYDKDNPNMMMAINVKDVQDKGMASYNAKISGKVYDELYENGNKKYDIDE

CC1=C(C(N)=O)C(c2ccc(C(C)C)cc2)n2nc(SCc3ccccc3)nc2N1 (stereo not shown) [Compound 1, 2-(Benzylthio)-7-(4-isopropylphenyl)-5-methyl-4,7-dihydro-[1,2,4]triazolo[1,5-a]pyrimidine-6-carboxamide]
antibacterial activity against the other bacteria in the ESKAPE panel [1]: No antibacterial activity | MIC (E. faecium NCTC 7171): ≤ 8 µg/mL | inhibition of recombinant PBP2a (PBP2a of S. aureus): no inhibition; also recorded: did not inhibit | inhibition of PBP5fm (PBP5fm of E. faecium): no inhibition; also recorded: did not inhibit | inhibition of PBPs in E. faecium membranes [2]: did not inhibit | Apparent intrinsic clearance [3]: 11.1 mLmin^−1kg^−1

CC1=C(C(N)=O)C(c2ccccc2)n2nc(SCc3ccccc3)nc2N1 (stereo not shown) [Compound 2]
antibacterial activity against E. faecium (in words) (E. faecium NCTC 7171): loss of antibacterial activity

CCc1ccc(C2C(C(N)=O)=C(C)Nc3nc(SCc4ccccc4)nn32)cc1 (stereo not shown) [Compound 4]
MIC (E. faecium NCTC 7171): ≤ 8 µg/mL

CC1=C(C(N)=O)C(c2ccc(O)cc2)n2nc(SCc3ccccc3)nc2N1 (stereo not shown) [Compound 6]
antibacterial activity against E. faecium (in words) (E. faecium NCTC 7171): loss of antimicrobial activity

COc1ccc(C2C(C(N)=O)=C(C)Nc3nc(SCc4ccccc4)nn32)cc1 (stereo not shown) [Compound 7]
antibacterial activity against E. faecium (in words) (E. faecium NCTC 7171): devoid of activity

COc1ccc(C2C(C(N)=O)=C(C)Nc3nc(SCc4ccccc4)nn32)cc1O (stereo not shown) [Compound 8]
antibacterial activity against E. faecium (in words) (E. faecium NCTC 7171): loss of antimicrobial activity

COc1ccc(C2C(C(N)=O)=C(C)Nc3nc(SCc4ccccc4)nn32)cc1OC (stereo not shown) [Compound 9]
antibacterial activity against E. faecium (in words) (E. faecium NCTC 7171): loss of antimicrobial activity

CC1=C(C(N)=O)C(c2ccc(OC(C)C)cc2)n2nc(SCc3ccccc3)nc2N1 (stereo not shown) [Compound 10, 2-(Benzylthio)-7-(4-isopropoxyphenyl)-5-methyl-4,7-dihydro-[1,2,4]triazolo[1,5-a]pyrimidine-6-carboxamide]
MIC (E. faecium NCTC 7171): ≤ 8 µg/mL | Plasma-protein binding (in words) [4]: high | Apparent intrinsic clearance [3]: 10.9 mLmin^−1kg^−1

CC1=C(C(N)=O)C(c2ccc(OC(F)(F)F)cc2)n2nc(SCc3ccccc3)nc2N1 (stereo not shown) [Compound 11]
MIC (E. faecium NCTC 7171): ≤ 8 µg/mL | antibacterial activity against E. faecium (in words) (E. faecium NCTC 7171): retained activity

CSc1ccc(C2C(C(N)=O)=C(C)Nc3nc(SCc4ccccc4)nn32)cc1 (stereo not shown) [Compound 12]
antibacterial activity against E. faecium (in words) (E. faecium NCTC 7171): devoid of activity

CCSc1ccc(C2C(C(N)=O)=C(C)Nc3nc(SCc4ccccc4)nn32)cc1 (stereo not shown) [Compound 13, 2-(Benzylthio)-7-(4-ethylthiophenyl]-5-methyl-4,7-dihydro[1,2,4]-triazolo[1,5-a]pyrimidine-6-carboxamide]
improvement of the anti-E. faecium activity (E. faecium NCTC 7171; compared to the 4-OCH3 (7) and 4-SMe (12) derivatives): 32 fold | Plasma-protein binding (in words) [4]: high | Apparent intrinsic clearance [3]: <10.4 mLmin^−1kg^−1

CC1=C(C(N)=O)C(c2ccc(N(C)C)cc2)n2nc(SCc3ccccc3)nc2N1 (stereo not shown) [Compound 16, 2-(Benzylthio)-7-(4-dimethylaminophenyl)-5-methyl-4,7-dihydro[1,2,4]triazolo[1,5-a]pyrimidine-6-carboxamide]
MIC (E. faecium NCTC 7171): ≤ 8 µg/mL | effect on in vitro transcription (transcription): did not show any effect | inhibition of peptidoglycan biosynthesis (E. faecium NCTC7171; D-[2,3-3H]-alanine incorporation): notable inhibition | inhibition of translation (protein synthesis) (E. faecium NCTC7171; L-[4,5-3H]-leucine incorporation): did not inhibit | inhibition of transcription (RNA synthesis) (E. faecium NCTC7171; [5,6-3H]-uridine incorporation): did not inhibit | inhibition of replication (DNA synthesis) (E. faecium NCTC7171; [methyl-3H]-thymidine incorporation): did not inhibit | hemolysis at 64 μg/mL (Hemolysis assay): 1 to 2% | Apparent intrinsic clearance [3]: <10.4 mLmin^−1kg^−1 | effect on in vitro transcription and translation [5]: did not show any effect

CCN(CC)c1ccc(C2C(C(N)=O)=C(C)Nc3nc(SCc4ccccc4)nn32)cc1 (stereo not shown) [Compound 17]
MIC (E. faecium NCTC 7171): ≤ 8 µg/mL

CCN(CC)CCOc1ccc(C2C(C(N)=O)=C(C)Nc3nc(SCc4ccccc4)nn32)cc1 (stereo not shown) [Compound 20]
antibacterial activity against E. faecium (in words) (E. faecium NCTC 7171): no activity

CC1=C(C(N)=O)C(c2ccc(C(F)(F)F)cc2)n2nc(SCc3ccccc3)nc2N1 (stereo not shown) [Compound 21]
MIC (E. faecium NCTC 7171): ≤ 8 µg/mL | antibacterial activity against E. faecium (in words) (E. faecium NCTC 7171): retained activity

CC1=C(C(N)=O)C(c2ccc(F)cc2)n2nc(SCc3ccccc3)nc2N1 (stereo not shown) [Compound 22]
antibacterial activity against E. faecium (in words) (E. faecium NCTC 7171): did not show any activity

CC1=C(C(N)=O)C(c2ccc(Cl)cc2)n2nc(SCc3ccccc3)nc2N1 (stereo not shown) [Compound 23]
antibacterial activity against E. faecium (in words) (E. faecium NCTC 7171): did not show any activity

CC1=C(C(N)=O)C(c2ccc(C#N)cc2)n2nc(SCc3ccccc3)nc2N1 (stereo not shown) [Compound 24]
antibacterial activity against E. faecium (in words) (E. faecium NCTC 7171): retained activity

CC1=C(C(N)=O)C(c2ccccc2C(F)(F)F)n2nc(SCc3ccccc3)nc2N1 (stereo not shown) [Compound 27]
antibacterial activity against E. faecium (in words) (E. faecium NCTC 7171): inactive

CC1=C(C(N)=O)C(C2CCCCC2)n2nc(SCc3ccccc3)nc2N1 (stereo not shown) [Compound 42]
antibacterial activity against E. faecium (in words) (E. faecium NCTC 7171): devoid of activity

CCOC(=O)C1=C(C)Nc2nc(SCc3ccccc3)nn2C1c1ccc(N(C)C)cc1 (stereo not shown) [Compound 43]
antibacterial activity against E. faecium (in words) (E. faecium NCTC 7171): lost antimicrobial activity

CNC(=O)C1=C(C)Nc2nc(SCc3ccccc3)nn2C1c1ccc(N(C)C)cc1 (stereo not shown) [Compound 45]
antibacterial activity against E. faecium (in words) (E. faecium NCTC 7171): slight reduction of activity

CN(C)c1ccc(C2C3=C(CCCC3=O)Nc3nc(SCc4ccccc4)nn32)cc1 (stereo not shown) [Compound 46]
antibacterial activity against E. faecium (in words) (E. faecium NCTC 7171): abolished activity

CC1=C(C(=O)Nc2ccccc2)C(c2ccc(N(C)C)cc2)n2nc(SCc3ccccc3)nc2N1 (stereo not shown) [Compound 51]
antibacterial activity against E. faecium (in words) (E. faecium NCTC 7171): slight reduction of activity

CC1=C(C(N)=O)C(c2ccc(N(C)C)cc2)n2nc(SCCNC(=O)OCc3ccccc3)nc2N1 (stereo not shown) [Compound 72]
antibacterial activity against E. faecium (in words) (E. faecium NCTC 7171): not tolerated

CC1=C(C(N)=O)C(c2ccc(C(C)C)cc2)n2nc(SCCNC(=O)OCc3ccccc3)nc2N1 (stereo not shown) [Compound 73]
antibacterial activity against E. faecium (in words) (E. faecium NCTC 7171): not tolerated

CC1=C(C(N)=O)C(c2ccc(C(=O)O)cc2)n2nc(SCCNC(=O)OCc3ccccc3)nc2N1 (stereo not shown) [Compound 74]
antibacterial activity against E. faecium (in words) (E. faecium NCTC 7171): not tolerated

CC1=C(C(N)=O)C(c2ccc(N(C)C)cc2)n2nc(SCc3ccncc3)nc2N1 (stereo not shown) [Compound 75]
antibacterial activity against E. faecium (in words) (E. faecium NCTC 7171): loss of activity

CC1=C(C(N)=O)C(c2ccc(N(C)C)cc2)n2nc(Sc3ccccn3)nc2N1 (stereo not shown) [Compound 76]
antibacterial activity against E. faecium (in words) (E. faecium NCTC 7171): loss of activity

CC1=C(C(N)=O)C(c2ccc(N(C)C)cc2)n2nc(SCc3ccc(C(F)(F)F)cc3)nc2N1 (stereo not shown) [Compound 80]
antibacterial activity against E. faecium (in words) (E. faecium NCTC 7171): no activity

CC1=C(C(N)=O)C(c2ccc(N(C)C)cc2)n2nc(SCc3ccc(OC(F)(F)F)cc3)nc2N1 (stereo not shown) [Compound 81]
antibacterial activity against E. faecium (in words) (E. faecium NCTC 7171): no activity

CC1=C(C(N)=O)C(c2ccc(N(C)C)cc2)n2nc(SCc3ccc(SC(F)(F)F)cc3)nc2N1 (stereo not shown) [Compound 82]
antibacterial activity against E. faecium (in words) (E. faecium NCTC 7171): as active as compound 1

CC1=C(C(N)=O)C(c2ccc(N(C)C)cc2)n2nc(SCc3ccc([N+](=O)[O-])cc3)nc2N1 (stereo not shown) [Compound 83, 2-(4-Nitrobenzylthio)-7-(4-dimethylaminophenyl)-5-methyl-4,7-dihydro[1,2,4]triazolo[1,5-a]pyrimidine-6-carboxamide]
antibacterial activity against E. faecium (in words) (E. faecium NCTC 7171): as good as compound 16 | Plasma-protein binding (in words) [4]: high | Apparent intrinsic clearance [3]: <10.4 mLmin^−1kg^−1

CC1=C(C(N)=O)C(c2ccc(N(C)C)cc2)n2nc(SCc3ccc(C#N)cc3)nc2N1 (stereo not shown) [Compound 84, 2-(4-Cyanobenzylthio)-7-(4-dimethylaminophenyl)-5-methyl-4,7-dihydro-[1,2,4]triazolo[1,5-a]pyrimidine-6-carboxamide]
antibacterial activity against E. faecium (in words) (E. faecium NCTC 7171): as active as compound 1 | inhibition of recombinant PBP2a (PBP2a of S. aureus): lacked the ability to inhibit; also recorded: did not inhibit | inhibition of PBP5fm (PBP5fm of E. faecium): lacked the ability to inhibit; also recorded: did not inhibit | hemolysis at 64 μg/mL (Hemolysis assay): 1 to 2% | inhibition of PBPs in E. faecium membranes [2]: did not inhibit | Apparent intrinsic clearance [3]: <10.4 mLmin^−1kg^−1

CCCCCCCCCC(=O)N[C@@H](Cc1c[nH]c2ccccc12)C(=O)N[C@H](CC(N)=O)C(=O)N[C@@H](CC(=O)O)C(=O)N[C@@H]1C(=O)NCC(=O)N[C@@H](CCCN)C(=O)N[C@@H](CC(=O)O)C(=O)N[C@H](C)C(=O)N[C@@H](CC(=O)O)C(=O)NCC(=O)N[C@H](CO)C(=O)N[C@@H]([C@H](C)CC(=O)O)C(=O)N[C@@H](CC(=O)c2ccccc2N)C(=O)O[C@@H]1C [daptomycin]
plasma protein binding [6]: > 91%

Cc1onc(-c2ccccc2)c1C(=O)N[C@@H]1C(=O)N2[C@@H]1SC(C)(C)[C@@H]2C(=O)O [oxacillin]
plasma protein binding [6]: > 91%

CO[C@H]1/C=C/O[C@@]2(C)Oc3c(C)c(O)c4c(O)c(c(/C=N/N5CCN(C)CC5)c(O)c4c3C2=O)NC(=O)/C(C)=C\C=C\[C@H](C)[C@H](O)[C@@H](C)[C@@H](O)[C@@H](C)[C@H](OC(C)=O)[C@@H]1C [rifampicin]
plasma protein binding [6]: > 91%

teicoplanin
plasma protein binding [6]: > 91%
